This note sets out measurements from ChEMBL document CHEMBL4414651, “Discovery and Optimization of Salicylic Acid-Derived Sulfonamide Inhibitors of the WD Repeat-Containing Protein 5-MYC Protein-Protein Interaction” (J Med Chem, 2019).

Active and inactive are the calls of the source. The rule behind the calls is not given here.

Series [1] has as its target T1, WD repeat-containing protein 5 (Homo sapiens, UniProt P61964). In words: Binding affinity to N-terminal FLAG-tagged human full-length WDR5 expressed in HEK293T cells harboring human C-terminal HA-tagged c-MYC assessed as disruption of WDR5-c-MYC protein-protein interaction at 50 uM by SDS-PAGE based immunoblot assay. It is filed as cell-based. For orientation: Immunoblotting shows a protein as a band on a membrane.

The target in series [2] is T1, WD repeat-containing protein 5.
A short description of series [3]: Solubility of the compound. It is filed as physicochemical. Summed up:
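Kinetic solubility, measured by an outside contract lab using a standard commercial assay format.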

Series [4] can be described thus: Apparent permeability from apical to basolateral side in MDCK cells. It is filed as ADME, cell-based, Canis lupus familiaris. The following applies: dog.
A short description of series [5]: Apparent permeability from basolateral to apical side in MDCK cells. The series is classed as ADME, cell-based, Canis lupus familiaris. The following applies: dog.
Series [6] in a line: Protein binding in plasma (unknown origin) assessed as unbound fraction. It is filed as ADME, cell-free.
The target of series [7] is T1, WD repeat-containing protein 5. As to the kind of experiment: Binding affinity to N-terminal FLAG-tagged human full-length WDR5 expressed in HEK293T cells harboring human C-terminal HA-tagged c-MYC assessed as disruption of WDR5-RBBP5 protein-protein interaction at 50 uM by SDS-PAGE based immunoblot assay. It is filed as cell-based. Summed up: (§1)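 HEK293 cells expressing FLAG-WDR5 and c-MYC-HA were kept in DMEM with 10% FBS, hygromycin B 50 μg/mL and puromycin 100 ng/mL. Lysates in Tris pH 8.0/NaCl/EDTA/1% Triton buffer were treated with compound at 50 μM or 6.25–50 μM. α-FLAG magnetic M2 beads, 2 h at 4 °C, then SDS-PAGE and α-RBBP5 immunoblot. Quantified against vehicle; at least two independent repeats.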

The species entered for another series is Homo sapiens. As to the kind of experiment: Inhibition of human MLL1/WDR5/RBBP5/ASH2L/DPY30 complex assessed as reduction in histone methyl-transferase activity using H3-peptide as substrate.
Series [8] concerns the target T1, WD repeat-containing protein 5. In words: Binding affinity to WDR5 (unknown origin) assessed as inhibition of WDR5-MLL1 protein-protein interaction by TR-FRET assay.
Series [9] shares this target. In words: Binding affinity to N-terminal FLAG-tagged human full-length WDR5 […] assessed as change in melting temperature at 10 uM by differential scanning fluorimetry. Summed up:
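Thermal shift (differential scanning fluorimetry) on WDR5, with compounds at 10 μM. Samples were run in triplicate, and ΔTm is the average melting-temperature shift read by fluorescence.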
For orientation: In DSF a fluorescence change marks the thermal transition of the protein.

The target is the same in series [10]. In words: Binding affinity to N-terminal FLAG-tagged human full-length WDR5 expressed in HEK293T cells harboring human C-terminal HA-tagged c-MYC assessed as disruption of WDR5-c-MYC protein-protein interaction by SDS-PAGE based immunoblot assay. It is filed as cell-based.
Series [11] shares this target. As to the kind of experiment: Binding affinity to N-terminal FLAG-tagged human full-length WDR5 expressed in HEK293T cells harboring human C-terminal HA-tagged c-MYC assessed as disruption of WDR5-RBBP5 protein-protein interaction by SDS-PAGE based immunoblot assay. It is filed as cell-based. Summed up: as §1

As a reminder, the Kd is the equilibrium constant for the complex coming apart. High values mean weaker binding, low ones tighter binding. A word on the solubility: it is the concentration that dissolves in the medium under given conditions. High values mean much dissolved substance, low ones little dissolved substance. As a reminder, the Papp is the rate of passage across a membrane or cell layer, normalised by area and donor concentration. Turning to `CNC(=O)c1cc(Cl)cc(NS(=O)(=O)c2cc(Br)ccc2O)c1O`, the result in series [1] and in series [7] was Active. Binding in series [2] was characterised by a dissociation constant (Kd) of 746 nM. The same molecule displayed a solubility in series [3] greater than 100 µM. Besides, the results for the Papp in series [4] and in series [5] were 16.7 ×10⁻⁶ cm/s and 14.1 ×10⁻⁶ cm/s, respectively. Moreover, the Fu in series [6] was less than 0.0004%. The inhibition result in the series filed under Homo sapiens was “Active”.

For the molecule `O=C(O)c1cc(S(F)(F)(F)(F)F)cc(NS(=O)(=O)c2cc(Br)ccc2O)c1O`, the Kd in [2] was determined as 47 nM. In [8], the inhibition entry was “inactive”.

Molecule `N#CC1(c2ccc(O)c(NS(=O)(=O)c3cc(Br)ccc3O)c2)CC1` displayed a Kd in series [2] of 852 nM. In addition, the inhibition entry in series [8] was “inactive”.

Molecule `CNC(=O)c1c(O)c(NS(=O)(=O)c2cc(Br)ccc2O)cc(C2CC2)c1F` displayed a Kd in series [2] of 1420 nM. In addition, in [3], the solubility was greater than 100 µM. For the same molecule, the Papp in series [4] is 12.9 ×10⁻⁶ cm/s; in [5], 3.4 ×10⁻⁶ cm/s. Further, the Fu in series [6] is given as less than 0.0002%. Moreover, the inhibition entry in the series listed under Homo sapiens is “Active”.

In general, ΔTm refers to the change in melting temperature against a reference sample. Regarding `N#CC1(c2cc(NS(=O)(=O)c3cc(Br)cc(Cl)c3O)c(O)c(C(=O)O)c2)CCCCC1`, the outcome in [1] and in series [7] was Active. The molecule also yielded a Kd in series [2] of 38 nM. In series [9], the ΔTm amounted to 6.38 °C.

On to `N#CC1(c2cc(NS(=O)(=O)c3cc(Br)ccc3O)cc(C(=O)O)c2)CCC1`, for which, in series [2], the Kd was 229 nM. For the same molecule, the inhibition result in series [8] is “inactive”.

In turn, `O=C(O)c1cc(OC(F)(F)F)cc(NS(=O)(=O)c2cc(Br)cc(Cl)c2O)c1O` displayed a Kd in series [2] of 51 nM. Moreover, in [8], the inhibition result is “inactive”.

Consider `O=C(O)c1cc(C2CC2)cc(NS(=O)(=O)c2cc(Br)ccc2O)c1O`, for which the outcome in [1] and in [7] was Active. The molecule further registered a Kd in series [2] of 184 nM. In [8], the inhibition result was “inactive”.

For the molecule `CNC(=O)c1cc(C2(C#N)CCCCC2)cc(NS(=O)(=O)c2cc(Br)ccc2O)c1O`, in series [2], binding was put at a Kd of 779 nM. Moreover, the inhibition entry in series [8] was “inactive”.

`CNC(=O)c1cc(C2(C#N)CCC2)cc(NS(=O)(=O)c2cc(Br)cc(Cl)c2O)c1O`: the result in series [1] and in series [7] was Active. In [2], this molecule had a Kd of 69 nM. Also, the solubility in [3] is greater than 100 µM. The Papp in series [4] is 14 ×10⁻⁶ cm/s. Also, the Fu in series [6] was less than 0.0006%. Also, the ΔTm in series [9] is 5.53 °C. Further, the Activity entry in series [10] and in [11] was “Dose-dependent effect” throughout. Also, in the series listed under Homo sapiens, the inhibition entry was “Active”.

Consider `N#CC1(c2cc(NS(=O)(=O)c3cc(Br)ccc3O)c(O)c(C(=O)O)c2)CCC1`, for which the outcome in [1] and in series [7] was Active. The molecule further showed a Kd in [2] of 67 nM. The ΔTm in series [9] came to 3.9 °C.

Take `O=C(O)c1cc(NS(=O)(=O)c2cc(Br)cc(Cl)c2O)cc(S(F)(F)(F)(F)F)c1`: binding in series [2] was put at a Kd of 29 nM. Besides, the inhibition result in series [8] was “inactive”. Moreover, the inhibition entry in the series listed under Homo sapiens was “Active”.

For the molecule `N#CC1(c2cc(NS(=O)(=O)c3cc(Br)cc(Cl)c3O)c(O)c(C(=O)O)c2)CCC1`, the result in series [1] and in series [7] was Active. This molecule also came in with a Kd in series [2] of 30 nM. The same molecule gave a solubility in [3] greater than 100 µM. Also, the apparent permeability coefficient (Papp) in series [4] is 0.33 ×10⁻⁶ cm/s. Moreover, the Fu in series [6] is on record as less than 0.0003%. Also, in [9], the ΔTm worked out at 6.68 °C. Also, in series [8], the inhibition entry is “inactive”. Moreover, the Activity result in series [10] and in series [11] was “Dose-dependent effect” throughout. Moreover, the inhibition entry in the series filed under Homo sapiens is “Active”.
